Bioassay records: PubChem BioAssay, several laboratories
In the library only some 4.9% were active in any assay of this set; here they are far more common.
STAT1 blocker: STAT1 signaling inhibitors, primary screen, cell-based, HTS, luciferase reporter; NIH 3T3 STAT1-luciferase reporter, IFN-gamma, luminescence; inhibition, % at 5.5 µM; actives 0.35% (n = 200,000); AID 920, 2007;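 active means inhibition above a set limit, the mean inhibition across all tested compounds plus 3 SD, cut at about 34% in these data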
NF-kB neuron act: activators of NF-kB expression in neurons, primary screen, cell-based, HTS; human neuronal cells, NF-kB reporter expression; hits give high values; fold change at 12.5 µM; actives 1.6% (n = 190,000); AID 1239, 2008; in the data active means fold change above about 3.3
APP 5'UTR act: activators of APP 5'UTR luciferase reporter, primary screen, SH-SY5Y cells | SH-SY5Y APP 5'UTR luciferase reporter, luminescence; zero percent = DMSO vehicle wells | activation, % at 2 µM | actives 1% (n = 190,000);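 active means activation above a set limit, based on mean plus 3 SD of controls, cut at about 140% in these data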
STAT1 act: STAT1 signaling activators, primary screen, cell-based, HTS, luciferase reporter | AID 932, 2007 | NIH 3T3 STAT1-luciferase reporter, IFN-gamma, luminescence; 100% = IFN-gamma alone, no compound | actives 2.6% (n = 200,000) | activation (% of control), % at 5.5 µM;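 active means activation above the screen-wide mean activation plus 3 SD, cut at about 130% in these data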
STAT3 act: IL-6 driven STAT3 reporter potentiators, primary screen, U3A cells, luciferase, luminescence, MLSCN library; activation (% of control), % at 5.6 µM; AID 871, 2007; actives 0.91% (n = 190,000); IL-6 STAT3-luciferase reporter; 100% = signal with IL-6 EC80 alone;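 active means activation above the screen-wide mean of compound activation plus 3 SD, cut at about 130% in these data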
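Material: human U3A cells carrying STAT3-luciferase construct. Measured by: reporter luminescence signal. Timing: compound 1 h, then IL-6 6 h at 37 °C.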
STAT3 blocker: IL-6 driven STAT3 reporter inhibitors, primary screen, U3A cells, luciferase, luminescence, MLSCN library; IL-6 STAT3-luciferase reporter; host cell line lacks STAT1; inhibition, % at 5.5 µM; actives 0.89% (n = 190,000); AID 862, 2007;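 active means inhibition above the mean inhibition across all screened compounds plus 3 SD, cut at about 44% in these data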
Numbers stand for hits; 0 = inactive; - = not tested or not shown.

SMILES | STAT1 blocker | NF-kB neuron act | APP 5'UTR act | STAT1 act | STAT3 act | STAT3 blocker
Cc1ccc(Cn2ccc(NC(=O)c3cc(-c4ccc(F)cc4)on3)n2)cc1 | 0 | 0 | 0 | 0 | 0 | 0
Cc1cc(C)cc(OCC(=O)OCC(=O)Nc2c(C)n(C)n(-c3ccccc3)c2=O)c1 | 0 | 0 | 0 | 0 | 0 | 0
CC(=NC1CCCCC1)C1=C(O)c2ccccc2C1=O | 0 | - | 0 | 148 | 0 | 0
O=C(c1cc(-c2cccs2)on1)N1CCN(c2ccc(F)cc2)CC1 | 0 | 3.4 | 0 | 0 | 0 | 0
Cc1cccc(Nc2nn3c(=O)c4ccccc4nc3s2)c1 | 0 | 0 | 0 | 132 | 0 | 0
COc1ccc(-c2nnc(SCC(=O)/C(C#N)=C(\C)N)o2)cc1 | 0 | 5.1 | 194 | 136 | 0 | 0
CCOC(=O)c1cccc2c(=O)c(C(=O)c3ccc(Cl)cc3)c(C(=O)OC)[nH]c12 | 0 | 0 | 0 | 0 | 0 | 0
CCC(=O)Nc1ccc(OCc2nc3ccccc3s2)cc1 | 0 | 4.2 | 216 | 134 | 0 | 0
Cc1ccc(C(c2c(C)nn(-c3ccccc3)c2N)c2c(C)nn(-c3ccccc3)c2N)cc1 | 0 | 0 | 0 | 0 | 0 | 0
CC(=O)c1cn(CC(=O)Nc2ccc(C)cc2)c2ccccc12 | 0 | 0 | 0 | 0 | 0 | 57.1
C=CCNC(=S)NNC(=O)COc1ccc(Br)cc1 | 0 | 0 | 0 | 0 | 0 | 0
COc1cccc(NC(=O)C(=O)NCc2ccncc2)c1 | 0 | 0 | 0 | 128.6 | 0 | 0
O=C(CCN1C(=O)c2ccccc2C1=O)N1CCOCC1 | 0 | 0 | 0 | 0 | 0 | 0
C=CCOn1c(=O)c(-c2cc3ccccc3o2)[n+]([O-])c2ccccc21 | 0 | 0 | 0 | 0 | 0 | 0
O=C(c1ccco1)N1CCN(c2ncnc3c(-c4ccccc4)nsc23)CC1 | 0 | 0 | 0 | 129 | 0 | 0
Cn1c(CNc2cccc(Cl)c2)nnc1SCC#N | 0 | 0 | 0 | 0 | 0 | 0
O=c1c2c(-c3cccs3)csc2ncn1-c1ccc(Br)cc1 | 0 | 0 | 0 | 0 | 0 | 0
Cc1ccc(S(=O)(=O)/C(C#N)=C/c2c[nH]c3ccccc23)cc1 | 0 | 0 | 0 | 0 | 0 | 0
COc1ccc(OCCCSc2ncccn2)cc1 | 0 | 0 | 0 | 142 | 0 | 0
CN(C)c1ccc(NC(=O)CCn2c(=S)oc3ccccc32)cc1 | 0 | 0 | 0 | 134 | 0 | 0
O=C(Nc1nnc(C2CCCCC2)s1)c1ccco1 | 0 | 0 | 0 | 130 | 0 | 0
Cc1ccc(N/C=C/C(=O)c2cccs2)cc1 | 82.6 | 0 | 214.2 | 0 | 0 | 97.9
CCc1cc2c(=O)[nH]c(N3CCCC3)nc2s1 | 0 | 0 | 0 | 0 | 0 | 0
O=C(Nc1nc2ccc(F)cc2s1)c1ccccn1 | 70 | 0 | 0 | 0 | 0 | 96
COc1cccc(/C=N/NC(=O)c2cc(-c3cccn3C)n[nH]2)c1 | 0 | 0 | 0 | 0 | 0 | 0
SMILES | STAT1 blocker | NF-kB neuron act | APP 5'UTR act | STAT1 act | STAT3 act | STAT3 blocker
CCn1ccc(C(=O)Nc2ccccc2SC)n1 | 0 | 0 | 0 | 140 | 0 | 0
O=C(/C=C/c1ccco1)Nc1nc(-c2ccccn2)cs1 | 0 | 0 | 0 | 128.7 | 0 | 0
O=C(CC(Nc1ccc(Cl)cc1)C(=O)O)c1ccccc1 (stereo not drawn) | 0 | 0 | 208.8 | 146.7 | 0 | 0
COc1ccccc1N/N=C(\C#N)C(=N)N1CCOCC1 | 0 | 0 | 0 | 0 | 0 | 0
CN(C)c1ccc(NC(=O)c2ccc3nsnc3c2)cc1 | 0 | 0 | 0 | 144 | 0 | 0
N#C/C(=C(/O)COC(=O)c1ccc(Cl)c(S(=O)(=O)N2CCOCC2)c1)c1nc2ccccc2[nH]1 | 0 | 0 | 0 | 0 | 0 | 0
Nc1ccccc1C#Cc1ccccc1 | 0 | 8.73 | 0 | 146.1 | 0 | 0
O=C(Nc1nc2c(s1)CCCC2)c1nn(Cc2ccccc2)c(=O)c2ccccc12 | 0 | 0 | 0 | 0 | 0 | 0
Cc1csc(NC(=O)c2cc3c(s2)CCCCC3)n1 | 68 | 0 | 0 | 0 | 0 | 97
O=C(Nc1ncccn1)c1ccc([N+](=O)[O-])cc1 | 0 | 0 | 0 | 0 | 0 | 0
C/C(=N\Nc1nc(-c2ccccc2)cs1)c1cccs1 | 0 | 0 | 0 | 145 | 0 | 0
CCOc1ccc(/C=C/C(=O)c2cc(Br)ccc(=O)c2O)cc1 | 0 | 0 | 0 | 0 | 0 | 0
CC(NC(=O)C1CCCCC1)C(=O)NC1=NCCS1 (stereo not drawn) | 0 | 0 | 0 | 0 | 0 | 0
CC(C)(C)c1ccc(-c2nnc(N)s2)cc1 | 0 | 4.9 | 146 | 132 | 0 | 0
OCCC1CN(Cc2cccn2-c2ncccn2)CCN1CCc1ccccc1 (stereo not drawn) | 0 | 0 | 0 | 0 | 0 | 0
Cc1cc(Cl)ccc1Nc1ncccc1C(N)=O | 0 | 0 | 0 | 130 | 0 | 0
O=C(CSCC(=O)N1CCOCC1)Nc1nc(-c2ccc3c(c2)OCO3)cs1 | 0 | 0 | 0 | 0 | 0 | 0
COc1ccc(N2CCN(C(c3cccs3)C(C)NS(C)(=O)=O)CC2)cc1 (stereo not drawn) | 0 | 0 | 0 | 0 | 0 | 0
N#C/C(=N\Nc1ccc(Br)cc1)C(=N)N1CCOCC1 | 0 | 0 | 0 | 146 | 0 | 0
COc1ccc(CCNC(=O)c2cc(-c3ccccc3OC)on2)cc1OC | 0 | 0 | 0 | 0 | 0 | 0
Cc1nc(NC(=O)c2ccccc2)nc2cc3c(cc12)OCO3 | 0 | 0 | 0 | 129 | 0 | 0
N/C(=N\OC(=O)/C=C/c1ccccc1)c1ccccn1 | 0 | 0 | 160.5 | 0 | 0 | 0
Cc1ccc2nsnc2c1NC(=O)COc1ccccc1F | 0 | 0 | 0 | 0 | 0 | 0
O=C(Nc1ncc(Cc2cccc(Cl)c2)s1)c1cccs1 | 0 | 0 | 0 | 0 | 0 | 0
O=S1(=O)CCN2C(c3cccc4ccccc34)=CSC2=N1 | 0 | 0 | 0 | 0 | 0 | 0
COc1ccc(C(=O)NCCn2ccc3ccccc32)c(OC)c1 | 0 | 0 | 0 | 0 | 0 | 0
CCn1nccc1C(=O)Nc1ccc(Cl)cn1 | 0 | 0 | 0 | 0 | 0 | 0
O=C(Nc1cccc(C(F)(F)F)c1)C1CCCO1 (stereo not drawn) | 0 | 0 | 0 | 0 | 0 | 0
COc1ccc(NC(=O)c2ccccc2[N+](=O)[O-])cc1 | 0 | 0 | 0 | 0 | 0 | 0
Cc1cccc(-c2cc3nc4c(c(NCc5ccco5)n3n2)CCCC4)c1 | 0 | 0 | 0 | 135 | 0 | 0
